Source: ChEMBL document CHEMBL1138747, “Synthesis and structure--activity relationship in a class of indolebutylpiperazines as dual 5-HT(1A) receptor agonists and serotonin reuptake inhibitors” (J Med Chem, 2004)

Experiments:
[1] = target: T1, 5-hydroxytryptamine receptor 1A (Rattus norvegicus, UniProt P19327); assay: Inhibition of 8-OH DPAT binding to rat hydroxytryptamine 1A receptor
T1 sequence (P19327 whole entry): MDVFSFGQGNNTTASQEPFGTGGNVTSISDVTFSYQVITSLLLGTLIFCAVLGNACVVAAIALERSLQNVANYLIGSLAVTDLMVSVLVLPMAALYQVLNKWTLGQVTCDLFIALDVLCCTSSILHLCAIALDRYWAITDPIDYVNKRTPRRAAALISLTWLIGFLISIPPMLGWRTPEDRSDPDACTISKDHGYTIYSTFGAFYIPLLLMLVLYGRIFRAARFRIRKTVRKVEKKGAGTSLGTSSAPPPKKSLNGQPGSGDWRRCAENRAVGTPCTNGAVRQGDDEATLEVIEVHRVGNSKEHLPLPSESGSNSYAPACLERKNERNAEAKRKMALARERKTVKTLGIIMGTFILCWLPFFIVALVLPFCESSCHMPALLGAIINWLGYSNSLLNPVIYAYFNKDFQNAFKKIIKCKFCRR

D(2) dopamine receptor = D(2) dopamine receptor (Rattus norvegicus, UniProt P61169); assay: Displacement of [3H]spiperone from dopamine D2 receptor of rat striatal membranes; format: cell membranes, Membrane
Method in brief: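 IC50 from 5–10 compound concentrations, each in triplicate, taken as the concentration (nM) giving 50% inhibition of specific radioligand binding.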

[2] = target: Sodium-dependent serotonin transporter (Rattus norvegicus, UniProt P31652); assay: Inhibition of [3H]5-HT re-uptake in rat synaptosomes; format: subcellular, Brain
Rattus norvegicus [3] = assay: Dose required to inhibit ultrasonic vocalisation on peroral administered; format: functional; details: po, read-out: ID50 (the source's name)
Method in brief: (§1)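 Rat ultrasonic vocalization test. In a priming session, up to 10 grid-floor shocks were given (1.8 mA, 0.3 s, 20 s apart). Rats not vocalizing on three consecutive trials were excluded. Next day, rats were tested 2 h after dosing: five shocks, then vocalization duration recorded over 3 min. ID50 (dose for half-maximal inhibition) came from dose–response curves.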

Rattus norvegicus [4] = assay: Dose required to inhibit ultrasonic vocalisation on subcutaneous administered; format: functional; details: sc, read-out: ID50 (the source's name)
Method in brief: as §1

Sequence of Sodium-dependent serotonin transporter (P31652 whole entry): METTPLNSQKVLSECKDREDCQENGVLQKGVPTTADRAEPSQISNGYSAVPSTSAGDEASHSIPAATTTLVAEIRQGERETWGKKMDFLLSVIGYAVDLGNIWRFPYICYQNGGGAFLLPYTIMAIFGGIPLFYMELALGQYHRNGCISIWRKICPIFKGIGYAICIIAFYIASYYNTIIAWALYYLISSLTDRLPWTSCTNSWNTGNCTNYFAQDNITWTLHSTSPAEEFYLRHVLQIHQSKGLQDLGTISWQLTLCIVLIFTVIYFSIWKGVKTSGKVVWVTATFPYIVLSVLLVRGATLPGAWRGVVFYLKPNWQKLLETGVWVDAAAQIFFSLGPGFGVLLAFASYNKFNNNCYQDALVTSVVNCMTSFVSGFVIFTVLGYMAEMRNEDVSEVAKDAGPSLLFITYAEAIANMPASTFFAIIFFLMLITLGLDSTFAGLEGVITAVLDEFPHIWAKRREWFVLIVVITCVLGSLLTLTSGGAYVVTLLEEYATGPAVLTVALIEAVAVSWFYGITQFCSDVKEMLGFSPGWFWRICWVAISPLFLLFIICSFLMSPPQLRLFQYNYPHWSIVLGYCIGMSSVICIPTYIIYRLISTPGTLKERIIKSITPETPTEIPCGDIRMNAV
Sequence of D(2) dopamine receptor (P61169 whole entry): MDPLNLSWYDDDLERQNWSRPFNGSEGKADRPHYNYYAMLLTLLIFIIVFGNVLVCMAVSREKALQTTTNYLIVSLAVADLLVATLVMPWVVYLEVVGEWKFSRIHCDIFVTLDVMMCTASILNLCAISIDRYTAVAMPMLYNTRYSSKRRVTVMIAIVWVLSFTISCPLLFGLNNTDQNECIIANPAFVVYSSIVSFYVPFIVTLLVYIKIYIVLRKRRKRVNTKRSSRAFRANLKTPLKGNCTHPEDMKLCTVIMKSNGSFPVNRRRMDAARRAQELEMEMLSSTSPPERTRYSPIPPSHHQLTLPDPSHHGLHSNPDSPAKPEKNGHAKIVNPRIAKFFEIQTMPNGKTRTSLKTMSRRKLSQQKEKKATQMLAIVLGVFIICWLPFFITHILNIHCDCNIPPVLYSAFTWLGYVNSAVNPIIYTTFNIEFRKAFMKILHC

Compound | IC50 [1] [nM] | IC50 (D(2) dopamine receptor) [nM] | IC50 [2] [nM] | ED50 (Rattus norvegicus [3]) [mg/kg] | ED50 (Rattus norvegicus [4]) [mg/kg]
COc1ccc(N2CCN(CCCCc3c[nH]c4ccc(C#N)cc34)CC2)cc1OC | 60 | 40 | 0.3 |  | 
N#Cc1ccc2[nH]cc(CCCCN3CCN(c4ccc5c(c4)CC(C(N)=O)O5)CC3)c2c1 (centres undefined) | 3.2 | 1400 | 3.1 |  | 
N#Cc1ccc2[nH]cc(CCCCN3CCN(c4ccc5occc5c4)CC3)c2c1 | 8.7 | 8 | 3.9 |  | 
N#Cc1ccc2[nH]cc(CCCCN3CCN(c4ccc5oc(C#N)cc5c4)CC3)c2c1 | 0.4 | > 630 | 1 |  | 
N#Cc1ccc2[nH]cc(CCCCN3CCN(c4ccc5c(c4)CCO5)CC3)c2c1 | 4 | 13 | 1 |  | 
O/N=C/c1ccc2[nH]cc(CCCCN3CCN(c4ccc5c(c4)OCCO5)CC3)c2c1 | 0.4 | 9.4 | 5 |  | 
N#Cc1ccc2[nH]cc(CCCCN3CCN(c4ccc5sc(C(N)=O)cc5c4)CC3)c2c1 | 3.1 |  | 0.3 |  | 
O=Cc1ccc2[nH]cc(CCCCN3CCN(c4ccc5c(c4)OCCO5)CC3)c2c1 | 0.7 | < 100 | 1 |  | 
COc1cc(C#N)ccc1N1CCN(CCCCc2c[nH]c3ccc(C#N)cc23)CC1 | 8 | 6 | 4.1 |  | 
N#Cc1ccc(N2CCN(CCCCc3c[nH]c4ccc(F)cc34)CC2)cc1 | 40 | > 100 | 2 |  | 
N#Cc1ccc2[nH]cc(CCCCN3CCN(c4ccc5occc5c4C(N)=O)CC3)c2c1 | 3.3 | 220 | 5.5 |  | 
N#Cc1cc2cc(N3CCN(CCCCc4c[nH]c5ccc(F)cc45)CC3)ccc2o1 | 5 | > 100 | 3 |  | 
N#Cc1ccc(N2CCN(CCCCc3c[nH]c4ccc(C#N)cc34)CC2)cc1 | 1.1 | 255 | 1.3 | 14 | 
CCOCCOCCOc1cccc(N2CCN(CCCCc3c[nH]c4ccc(C#N)cc34)CC2)c1C#N | 2 | 28 | 3.2 |  | 
N#Cc1ccc2[nH]cc(CCCCN3CCN(c4ccc(O)cc4)CC3)c2c1 | 6 | 35 | 0.5 |  | 
Fc1ccc2[nH]cc(CCCCN3CCN(c4ccc5c(c4)OCCO5)CC3)c2c1 | 5 | 130 | 1 |  | 
N#Cc1ccc2[nH]cc(CCCCN3CCN(c4ccc(C(N)=O)cc4)CC3)c2c1 | 118 | > 270 | 0.6 |  | 
COc1ccc2[nH]cc(CCCCN3CCN(c4ccc5c(c4)OCCO5)CC3)c2c1 |  |  | 100 |  | 
N#Cc1ccc2[nH]cc(CCCCN3CCN(c4ccc(F)cc4)CC3)c2c1 |  | 4.2 | 1 | 7 | 3
N#Cc1ccc2[nH]cc(CCCCN3CCN(c4ccc5c(c4)CCCO5)CC3)c2c1 | 5 | < 42 | 0.9 |  | 
N#Cc1ccc2[nH]cc(CCCCN3CCN(c4cccc5cc(C(N)=O)oc45)CC3)c2c1 | 1.9 | 39 | 2.6 |  | 
Fc1ccc2[nH]cc(CCCCN3CCN(c4ccc5c(c4)OCO5)CC3)c2c1 | 4 | < 100 | 1 |  | 
N#Cc1ccc2[nH]cc(CCCCN3CCN(c4ccc5c(c4)OCO5)CC3)c2c1 | 0.7 | 4.9 | 0.6 | 4 | 1
O=C(O)c1ccc2[nH]cc(CCCCN3CCN(c4ccc5c(c4)OCCO5)CC3)c2c1 | 4 | > 100 |  |  | 
N#Cc1ccc2[nH]cc(CCCCN3CCN(c4cccc5oc(C(N)=O)cc45)CC3)c2c1 | 1.4 | 6.6 | 8.5 |  | 

Compound | IC50 [1] [nM] | IC50 (D(2) dopamine receptor) [nM] | IC50 [2] [nM] | ED50 (Rattus norvegicus [3]) [mg/kg] | ED50 (Rattus norvegicus [4]) [mg/kg]
N#Cc1ccc2[nH]cc(CCCCN3CCN(c4ccccc4)CC3)c2c1 | 400 | 3.8 | 1 |  | 
COC(=O)c1ccc2[nH]cc(CCCCN3CCN(c4ccc5c(c4)OCCO5)CC3)c2c1 | 0.6 | < 100 | 50 |  | 
N#Cc1ccc2[nH]cc(CCCCN3CCN(c4ccc5nsnc5c4)CC3)c2c1 | 2 | 31 | 3.1 |  | 3
N#Cc1ccc2[nH]cc(CCCCN3CCN(c4cc(F)c(C#N)c(F)c4)CC3)c2c1 | 36 |  | 5.4 |  | 
N#Cc1ccc2[nH]cc(CCCCN3CCN(c4ccc5oc(=O)ccc5c4)CC3)c2c1 | 0.1 | 740 | 0.7 | 4 | 0.5
N#Cc1ccc2[nH]cc(CCCCN3CCN(c4ccc5c(c4)OCCO5)CC3)c2c1 | 1 | 5.6 | 0.4 |  | 
N#Cc1ccc2[nH]cc(CCCCN3CCN(c4ccccc4C(N)=O)CC3)c2c1 | 6.4 | 47 | 16 |  | 
COc1ccc(N2CCN(CCCCc3c[nH]c4ccc(C#N)cc34)CC2)cc1 | 1 | 46 | 0.5 |  | 
N#Cc1ccc2[nH]cc(CCCCN3CCN(c4ccc5[nH]ccc5c4)CC3)c2c1 | 1.6 | 5.7 | 2.4 |  | 
N#Cc1ccc2[nH]cc(CCCCN3CCN(c4c(C#N)cccc4C#N)CC3)c2c1 | 40 | < 100 | 2 |  | 
O=c1ccc2cc(N3CCN(CCCCc4c[nH]c5ccc(F)cc45)CC3)ccc2o1 | 0.7 | > 100 | 0.9 |  | 
N#Cc1ccc2[nH]cc(CCCCN3CCN(c4cccc5nsnc45)CC3)c2c1 | 1 | 1.4 | 1.5 |  | 
NC(=O)c1cc2cc(N3CCN(CCCCc4c[nH]c5ccc(F)cc45)CC3)ccc2o1 | 3 | > 100 | 0.3 |  | 
Clc1ccc2[nH]cc(CCCCN3CCN(c4ccc5c(c4)OCCO5)CC3)c2c1 | 40 | > 100 | 20 |  | 
Oc1ccc2[nH]cc(CCCCN3CCN(c4ccc5c(c4)OCCO5)CC3)c2c1 | 0.2 | 77 | 0.5 |  | 
N#Cc1ccc2[nH]cc(CCCCN3CCN(c4ccc(O)c(C#N)c4)CC3)c2c1 | 400 | 43 | 0.8 |  | 
NC(=O)c1ccc2[nH]cc(CCCCN3CCN(c4ccc5c(c4)OCCO5)CC3)c2c1 |  |  | 60 |  | 
c1ccc2c(CCCCN3CCN(c4ccc5c(c4)OCCO5)CC3)c[nH]c2c1 | 8 | > 100 | 10 |  | 
N#Cc1ccc2[nH]cc(CCCCN3CCN(c4ccc(C#N)c(C#N)c4)CC3)c2c1 | 12 |  | 2 |  | 
COc1cc(N2CCN(CCCCc3c[nH]c4ccc(C#N)cc34)CC2)ccc1C#N | 14 |  | 3.4 |  | 
N#Cc1ccc2[nH]cc(CCCCN3CCN(c4ccc5[nH]c(C(N)=O)cc5c4)CC3)c2c1 | 14 | 140 | 2 |  | 
COc1ccc(Cl)cc1N1CCN(CCCCc2c[nH]c3ccc(C#N)cc23)CC1 | 30 |  | 6.8 |  | 
COc1ccccc1N1CCN(CCCCc2c[nH]c3ccc(C#N)cc23)CC1 | 1 | 0.7 | 3 |  | 
COc1cccc(N2CCN(CCCCc3c[nH]c4ccc(C#N)cc34)CC2)c1C#N | 5.6 | 1.4 | 3.9 |  | 
